CHOP UPR activ = activators of apoptotic arm of unfolded protein response (CHOP); activation, % at 10 µM; CHO-CHOP luciferase reporter, UPR activation, luminescence; percent of tunicamycin response over DMSO baseline; hit rate 0.34% among 330,000;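 active means at 10 µM dose, activation of 40% or more, normalized to positive control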;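 further: 100% = tunicamycin at 10 µg/mL and 0% = DMSO alone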
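Material: CHO-CHOP cells, stable luciferase reporter of PERK-eIF2a-CHOP signalling; quantity: 500 reporter cells seeded per well; buffer or medium: F12 medium containing 10% fetal bovine serum; compound: one dose, 10 µM in 0.5% DMSO; incubation: 6 h compound treatment, 37 °C; measured by: Steady-Glo luciferase luminescence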
UPR XBP1 act = activators of adaptive arm of unfolded protein response (XBP1); CHO-XBP1 luciferase reporter, IRE1-XBP1 UPR activation, luminescence; percent of tunicamycin response, DMSO as zero; activation, % at 20 µM; hit rate 0.33% among 330,000;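 active means versus positive control, 20 µM dose yields 30% or more activation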;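 further: 100% = tunicamycin at 10 µg/mL and 0% = DMSO only wells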
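Material: CHO-XBP1 cells stably carrying IRE1-XBP1-driven luciferase reporter | Medium: F12 with 10% serum | Compound dosing: 20 µM single concentration, DMSO 1% | Incubation: Overnight seeding at 37 °C, 6 h compound treatment at 37 °C | Detection: Steady-Glo luminescence read | Read-out basis: % activation of reporter signal versus tunicamycin and DMSO controls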
CHOP inh = CHOP inhibition in unfolded protein response. CHO-K1 CHOP-promoter luciferase, tunicamycin-induced, 15-18 h. inhibition, % at 10 µM. hit rate 3.8% among 220,000. AID 2732;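 active means compounds that reduced the stress-induced luciferase reporter signal by more than about 70% of percent inhibition, limit read from the data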;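 further: 0% = tunicamycin plus vehicle and 100% = wells without tunicamycin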
H9c2 protect = modulators protecting cardiomyocytes from myocardial damage | hit rate 0.63% among 360,000 | AID 588492 | H9c2 cardiomyocytes, H2O2 injury protection, ATPLite, 2 h | protection from H2O2 cell death, % at 20 µM;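 active means compounds giving at least 50% protection of heart cells from peroxide-induced death in the single-dose screen, raw or plate-pattern-corrected value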;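 further: 0% = DMSO wells with peroxide and 100% = DMSO wells without peroxide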
hiPSC survival = enhancers of human iPSC single-cell survival; hit rate 0.044% among 360,000; AID 602274; hiPSC single-cell survival, ATPlite luminescence; 100% = ROCK inhibitor wells, 0% = DMSO; survival enhancement, % at 20 µM; in the data active means survival enhancement above about 18%;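 further: cells exposed to compounds for 16 hours before the ATP read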
UPR CHOP confirm = confirmation of apoptotic unfolded protein response (CHOP) activators. shares compounds with CHOP UPR activ. CHO-CHOP cells, CHOP-luciferase reporter luminescence; percent of tunicamycin response, DMSO as zero. activation, % at 10 µM. hit rate 64% among 1,000; in the data active means activation above about 33%;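 further: 0% = DMSO wells and 100% = tunicamycin 10 µg/mL wells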
Numbers without * were called inactive; · = no result given. Only a selection was taken, and hits are over-represented in it overall.

SMILES	CHOP UPR activ	UPR XBP1 act	CHOP inh	H9c2 protect	hiPSC survival	UPR CHOP confirm
CCOC(=O)C(CC)(CC)C(=O)/C=C/c1cccc(Br)c1	54*	3	·	-24	-4	70*
NC(=O)c1ccc(NC(=O)COC(=O)CCC2CCCC2)cc1	·	·	·	2	-2	·
COc1ccc(OC)c(NCCN2C(=O)c3ccccc3C2=O)c1	·	·	·	8	-1	·
CC(C)NC(=O)N(C)C[C@@H]1OCc2cnnn2CCCC(=O)N([C@@H](C)CO)C[C@H]1C	·	·	·	8	-2	·
CC1(C)CC(=O)C2=C(C1)N=c1s/c(=C/c3ccc(F)c(F)c3)c(=O)n1C2c1ccc(F)cc1 (stereo not given)	40*	2	-25	-6	-3	29
CCc1cccc2c(C(=O)CCl)c[nH]c12	84*	0	-141	-4	-2	66*
Cc1nc2scc(-c3ccccc3)c2c(=O)n1N=C1C=CC(=O)C=C1	90*	-7	110*	·	·	13
COc1ccc(-c2cc(C(F)(F)F)nc(S(=O)(=O)CCCC(=O)Nc3cccc(O)c3)n2)cc1OC	55*	6	-125	-5	0	22
Cc1cccc(C(=O)Nc2ccc(C(=O)/C=C/c3ccncc3)cc2)c1	49*	-9	·	-21	0	-9
Cc1cc(N=Cc2c(O)n(-c3ccc(C)c(C)c3)c(=O)c3ccccc23)no1	·	·	67	·	·	·
Cc1ccc(N2CCN(S(=O)(=O)c3ccc(F)c(C)c3)CC2)c(C)c1	2	-3	61	-25	-1	·
COc1ccc(N2CCN(CCCn3cnc4c(OC)ncnc43)CC2)cc1	·	·	·	-6	-1	·
CCOC(=O)N1CCN(Cc2cc(Cl)c3cccnc3c2O)CC1	105*	19	83*	·	·	116*
Cc1cccc(OCCN2CSC(=S)N(C)C2)c1	59*	6	-68	-10	-3	35*
CCOC(=O)c1cnc(-n2nc(C)cc2C)nc1Nc1ccc(N(C)C)cc1	73*	36*	-111	37	1	35*
O=C(NCc1ccc2c(c1)OCO2)c1nc(S(=O)(=O)Cc2ccccc2)ncc1Cl	11	-6	·	-19	1	·
O=C(Nc1nc(-c2ccc(S(=O)(=O)N3CCOCC3)cc2)cs1)c1ccccc1	4	3	18	-1	-3	·
CCCN(CCC)C(=O)c1cc([N+](=O)[O-])cc2c1-c1ccc([N+](=O)[O-])cc1C2=C(C#N)C#N	335*	-2	-66	·	·	201*
O=C1CCCC(=O)N1c1ccc(N2CCN(c3ccccc3)CC2)c([N+](=O)[O-])c1	-1	-1	11	0	1	·
Cc1cc(C(=O)c2ccccc2)c(NC(=O)CCl)s1	45*	3	-152	-6	-1	4
CCOC(=O)c1c(NC(=O)CSc2nnnn2-c2ccc(OC)cc2)sc(C)c1C	57*	1	40	2	-1	1
CCc1ccc(NCc2cc3c(C)nn(-c4ccccc4)c3[nH]c2=O)cc1	-1	-7	65	24	0	·
O=C(Nc1ccc(S(=O)(=O)N2CCOCC2)cc1)c1ccc([N+](=O)[O-])s1	68*	4	·	-20	0	4
O=C(CSc1ccc2ccccc2c1)NCCc1ccc(O)c(O)c1	55*	11	-113	80*	-1	46*
CCCCn1c(N)c(N(C(=O)CSc2nncn2-c2ccccc2C)C2CCCC2)c(=O)[nH]c1=O	·	·	·	2	0	·
SMILES	CHOP UPR activ	UPR XBP1 act	CHOP inh	H9c2 protect	hiPSC survival	UPR CHOP confirm
C[C@H](CO)N1C[C@H](C)[C@H](CN(C)S(=O)(=O)c2ccccc2)Oc2c(NS(C)(=O)=O)cccc2C1=O	1	-3	·	4	-1	·
O=C(N/N=C(\c1ccccc1)c1cccnc1)c1cccc(F)c1	51*	-5	·	31	0	91*
Oc1ccc(-c2csc(Nc3cccc4ccccc34)n2)cc1O	131*	10	·	49	0	142*
Cc1ccc(OCC(=O)Nc2ccc3c(c2)C(=O)NC3=O)cc1	1	-1	·	-9	0	·
COc1ccc(S(=O)(=O)N(C)C[C@@H]2OCc3cnnn3CCCC(=O)N([C@H](C)CO)C[C@@H]2C)cc1	·	·	·	6	-1	·
CCNC(=O)C1(C)CCCN(Cc2cc(-c3ccccc3)n(C)n2)C1 (stereo not given)	·	·	·	2	-1	·
Cc1nnc(NC(=O)c2sc3ccccc3c2Cl)s1	1	-2	49	-23	-3	·
Cc1c(Cc2ccccc2)c(=O)oc2c(C)c(OCC(=O)Nc3ccc(C#N)cc3)ccc12	4	-1	21	1	1	·
O=C(/C=C/c1cccnc1)c1ccc(NC(=O)c2cccc(Br)c2)cc1	91*	10	-47	-4	-6	197*
O=C(N/N=C/c1ccc(O)c(O)c1)NC12CC3CC(CC(C3)C1)C2	145*	42*	·	24	0	157*
CCCCNC(=O)C1(C)CCCCN1Cc1ccc(OCc2ccccc2)cc1 (stereo not given)	·	·	·	-24	-2	·
CC(=O)c1ccc(NC(=O)COC(=O)c2ccccc2N=Nc2ccc(N(C)C)cc2)cc1	44*	9	29	6	0	55*
CC(c1ccccc1C(O)c1ccccc1)N(C)C (stereo not given)	-2	0	25	-3	0	·
O=C(C(=Cc1ccc(O)cc1)c1ccccc1)c1ccccc1	·	·	·	·	-1	·
COc1ccc(OC)c(COC(=O)c2cccc(S(=O)(=O)N3CCCCC3)c2)c1	-1	-3	·	-3	0	·
CCN1CSC(=S)N(Cc2ccccc2)C1	86*	0	·	-3	0	91*
CCc1ccc2nc(N(CCCN(C)C)C(=O)c3ccc(S(=O)(=O)N(C)C4CCCCC4)cc3)sc2c1	113*	131*	·	-13	0	65*
O=[N+]([O-])c1ccc(N/N=C/c2cccc(O)c2)cc1	6	5	·	-13	0	·
Oc1c(N=Nc2ccccn2)ccc2ccccc12	276*	-2	80*	-8	-4	211*
O=C(N/N=C/c1cccc2cccnc12)c1ccccc1O	347*	3	46	5	0	559*
Cc1ccc(-c2nnc(Nc3ccccc3)c3ccccc23)cc1S(=O)(=O)NCC1CCCO1 (stereo not given)	4	-1	22	29	-2	·
COc1ccc2c(c1)CCc1c(C(=O)Nc3cc(C)n(Cc4ccc(Cl)cc4)n3)noc1-2	107*	142*	93*	-5	-2	121*
CCOC(=O)CCCN(c1[nH]c(C)c(C)c1C#N)S(=O)(=O)c1ccc(C)cc1	·	·	·	3	1	·
C=C1CCCC2OC(CC3=CC4/C(C)=C/CC(C)CC(/C=C(\C)C(O)C5CC(O)C(O)C(CCC(O)/C=C/C(C)=C/CCC6=NCCC(C3)C64C)O5)OC(=O)CC3OC(C(O)C1)C(O)C3O)CC(O)C2O (stereo not given)	·	·	·	4	-1	·
O=C(Nc1cccc(C(=O)N2CCOCC2)c1)C1CCCCC1	·	·	·	·	0	·
Cc1ccc(S(=O)(=O)NC(=O)N2CCCC2)cc1	·	·	·	-4	7	·

Screening results (PubChem BioAssay)
